In ChEMBL document CHEMBL4819119, “Design and evaluation of 1,2,3-dithiazoles and fused 1,2,4-dithiazines as anti-cancer agents” (Bioorg Med Chem Lett, 2021) one finds IC50 data, which are given here for 26 compounds.

The subject of assay [1] is 5637. In words: Cytotoxicity against human 5637 cells assessed as reduction in cell viability incubated for 72 hrs by alamar blue assay. The class given is functional, cell-based. Conditions: Homo sapiens, 5637, 72 h. The method, boiled down:
(§1)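 Cells seeded in 384-well plates and dosed 24 h after plating, in quadruplicate. Viability was read by alamarBlue fluorescence at 72 h. IC50 came from nonlinear regression as the mean of 4 replicates. Growth media carried 10% FBS and 1% pen/strep: UCH1/UCH2 in 4:1 IMDM:RPMI-1640 in gel-coated flasks; A431, PANC1 and WS1 in DMEM; DU145 and MCF7 in MEM; 5637 in RPMI-1640.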
(In general: Resazurin is reduced to fluorescent resorufin, in cell work by metabolically active cells.)

For assay [2], the system named is MCF7. Nature of the assay: Cytotoxicity against human MCF7 cells assessed as reduction in cell viability incubated for 72 hrs by alamar blue assay. The class given is functional, cell-based. Conditions: MCF7, 72 h. The method, boiled down: as §1
Assay [3] in a line: Cytotoxicity against human UCH1 cells assessed as reduction in cell viability incubated for 72 hrs by alamar blue assay. The class given is functional, cell-based. Conditions: UCH1, 72 h. The method, boiled down:
as §1

A short description of assay [4]: Cytotoxicity against human UCH2 cells assessed as reduction in cell viability incubated for 72 hrs by alamar blue assay. The conditions noted are these: UCH2, 72 h. The class given is functional, cell-based. The method, boiled down: as §1
Assay [5] deals with DU-145. In words: Cytotoxicity against human DU-145 cells assessed as reduction in cell viability incubated for 72 hrs by alamar blue assay. The class given is functional, cell-based. Conditions: DU-145, 72 h. The method, boiled down:
as §1

The nature of assay [6]: Cytotoxicity against human WS1 cells assessed as reduction in cell viability incubated for 72 hrs by alamar blue assay. The conditions noted are these: WS1, 72 h. The class given is cell-based. The method, boiled down:
as §1

Assay [7] concerns PANC-1. Nature of the assay: Cytotoxicity against human PANC1 cells assessed as reduction in cell viability incubated for 72 hrs by alamar blue assay. The class given is functional, cell-based. Conditions: PANC-1, 72 h. The method, boiled down: as §1
The test system of assay [8] is A-431. Nature of the assay: Cytotoxicity against human A-431 cells assessed as reduction in cell viability incubated for 72 hrs by alamar blue assay. The class given is functional, cell-based. Conditions: A-431, 72 h. The method, boiled down:
as §1

Usually IC50 stands for the midpoint of a concentration-inhibition curve.

Some results are limits rather than exact numbers.

For `Cc1cc(/N=c2\ssnc2Cl)n(Cc2ccccc2)n1`, the IC50 was determined as 2.1 µM in assay [1]; 18 µM in assay [2]; 33 µM in assay [3]; 30 µM in assay [4]; 10 µM in assay [5]; 15 µM in assay [6]. Besides, the IC50 came to 26 µM in assay [7] and 27 µM in assay [8].

For the compound `Clc1nss/c1=N\c1nccs1`, the IC50 in assay [1] was determined as 15 µM; in assay [2] it was 45 µM; in assay [3], 10 µM; in assay [4], 22 µM; in assay [5] it was 8.1 µM; in assay [6], 24 µM. The results for the IC50 in assay [7] and in assay [8] were 24 µM and 17 µM, respectively.

As for `Clc1nss/c1=N\c1ccc2c(c1)OCO2`, the IC50 in assay [1] came to 32 µM; in assay [2] it was 19 µM; in assay [3] it was 28 µM; in assay [4], 22 µM; in assay [5] it was 17 µM; in assay [6], 84 µM. The IC50 came out at 24 µM in assay [7] and 95 µM in assay [8].

Consider `Cc1nn(C)c2c1SSC(C#N)=N2`, for which the IC50 is 81 µM in assay [1]; over 100 µM in assay [2]; over 100 µM in assay [3]; over 100 µM in assay [4]; 40 µM in assay [5]; over 100 µM in assay [6]. In addition, the half-maximal inhibitory concentration (IC50) in assay [7] and in assay [8] was over 100 µM in each case.

As for `O=S(=O)(Nc1nccs1)c1ccc(/N=c2\ssnc2Cl)cc1`, the IC50 in assay [1] was 27 µM; in assay [2], 49 µM; in assay [3], 30 µM; in assay [4], 36 µM; in assay [5], 92 µM; in assay [6], over 100 µM. Further, the results for the IC50 in assay [7] and in assay [8] were 97 µM and over 100 µM, respectively.

Turning to `O=C(OCCN1CCN(c2nss/c2=N\c2ccccc2)CC1)c1ccccc1`, the IC50 in assay [1] worked out at 13 µM; in assay [2] it was 17 µM; in assay [3] it was 23 µM; in assay [4] it was 34 µM; in assay [5], 30 µM; in assay [6], 38 µM. The IC50 in assay [7] was 60 µM; in assay [8], 36 µM.

As to `Clc1nss/c1=N\c1cc(-c2ccccc2)n[nH]1`, the IC50 is 16 µM in assay [1]; 9.3 µM in assay [2]; 59 µM in assay [3]; 38 µM in assay [4]; 11 µM in assay [5]; over 100 µM in assay [6]. Besides, the IC50 in assay [7] is 23 µM; in assay [8], over 100 µM.

With `Clc1nss/c1=N\c1ccc(Br)cc1`, the IC50 was 36 µM in assay [1]; 11 µM in assay [2]; 43 µM in assay [3]; 51 µM in assay [4]; 48 µM in assay [5]; over 100 µM in assay [6]. The IC50 in assay [7] was 35 µM; in assay [8], over 100 µM.

`CN(CCN1CCN(c2nssc2=O)CC1)c1ccccc1`: the IC50 in assay [1] was 12 µM; in assay [2], 2.2 µM; in assay [3], 12 µM; in assay [4] it was 17 µM; in assay [5] it was 4.4 µM; in assay [6] it was 20 µM. Also, the IC50 came out at 21 µM in assay [7] and 17 µM in assay [8].

For the compound `Clc1nss/c1=N\c1ccc(Oc2ccccc2)cc1`, the IC50 in assay [1] was 35 µM; in assay [2], 35 µM; in assay [3], 30 µM; in assay [4], 33 µM; in assay [5], over 100 µM; in assay [6], over 100 µM. Besides, the figures for the half-inhibitory concentration (IC50) in assay [7] and in assay [8] were 55 µM and over 100 µM, respectively.

With `Cc1cc(OC(F)(F)F)ccc1/N=c1\ssnc1Cl`, the IC50 in assay [1] was 47 µM; in assay [2] it was 43 µM; in assay [3], 57 µM; in assay [4], 87 µM; in assay [5], 18 µM; in assay [6] it was over 100 µM. Besides, the IC50 was 76 µM in assay [7] and over 100 µM in assay [8].

In the case of `FC(F)(F)Oc1ccc(/N=c2\ssnc2Cl)cc1Br`, the IC50 in assay [1] is 36 µM; in assay [2], 73 µM; in assay [3], 34 µM; in assay [4] it was 85 µM; in assay [5], 52 µM; in assay [6] it was over 100 µM. The IC50 was over 100 µM in assay [7] and 100 µM in assay [8].

Turning to `N#CC1=Nc2c(c(-c3ccccc3)nn2-c2ccccc2)SS1`, the IC50 is 14 µM in assay [1]; 36 µM in assay [2]; 55 µM in assay [3]; 68 µM in assay [4]; 16 µM in assay [5]; over 100 µM in assay [6]. Moreover, the IC50 in assay [7] was found to be 75 µM; in assay [8] it was 72 µM.

For `O=C1c2ccccc2C(=O)N1CCN1CCN(c2nssc2=S)CC1`, the IC50 in assay [1] was 25 µM; in assay [2] it was 51 µM; in assay [3], 46 µM; in assay [4], over 100 µM; in assay [5], 23 µM; in assay [6], over 100 µM. For the same compound, the IC50 in assay [7] is 73 µM; in assay [8] it was over 100 µM.

`N#Cc1c(Br)cccc1/N=c1\ssnc1Cl`: the IC50 was 14 µM in assay [1]; 28 µM in assay [2]; 39 µM in assay [3]; 65 µM in assay [4]; 42 µM in assay [5]; over 100 µM in assay [6]. Further, the IC50 in assay [7] is 13 µM; in assay [8], over 100 µM.

Consider `N#CSCCN1CCN(c2nssc2=O)CC1`, for which the IC50 in assay [1] was 39 µM; in assay [2], 5.4 µM; in assay [3], 12 µM; in assay [4], 14 µM; in assay [5] it was 3.3 µM; in assay [6] it was 17 µM. The IC50 in assay [7] amounted to 11 µM; in assay [8], 25 µM.

For `O=c1ssnc1N1CCN(CCSc2nc3ccccc3s2)CC1`, the concentration for half-maximal inhibition (IC50) in assay [1] turned out to be 33 µM; in assay [2] it was 9.9 µM; in assay [3] it was 25 µM; in assay [4], 31 µM; in assay [5], 22 µM; in assay [6] it was 92 µM. Moreover, the IC50 in assay [7] is 77 µM; in assay [8] it was 90 µM.

Take `Clc1nss/c1=N\c1cc(-c2ccccc2)nn1Cc1ccccc1`: the IC50 is 16 µM in assay [1]; 30 µM in assay [2]; 30 µM in assay [3]; 52 µM in assay [4]; 14 µM in assay [5]; over 100 µM in assay [6]. For the same compound, the figures for the IC50 in assay [7] and in assay [8] were 18 µM and over 100 µM, respectively.

With `CCCCOc1ccc(/N=c2\ssnc2Cl)cc1`, the IC50 in assay [1] is 18 µM; in assay [2] it was 42 µM; in assay [3] it was 54 µM; in assay [4], 48 µM; in assay [5], 52 µM; in assay [6], over 100 µM. Besides, the IC50 in assay [7] and in assay [8] was over 100 µM in each case.

Consider `N#CC1=Nc2c(c(-c3ccccc3)nn2Cc2ccccc2)SS1`, for which the IC50 in assay [1] is 8.7 µM; in assay [2] it was 54 µM; in assay [3], over 100 µM; in assay [4] it was over 100 µM; in assay [5] it was 32 µM; in assay [6] it was 51 µM. Moreover, the results for the IC50 in assay [7] and in assay [8] were over 100 µM and 54 µM, respectively.

With `Cc1cc(/N=c2\ssnc2Cl)n[nH]1`, the IC50 was 20 µM in assay [1]; 18 µM in assay [2]; 33 µM in assay [3]; 18 µM in assay [4]; 14 µM in assay [5]; 40 µM in assay [6]. Further, the IC50 stood at 27 µM in assay [7] and 69 µM in assay [8].

Turning to `N#Cc1cc(Br)ccc1/N=c1\ssnc1N1CCN(CCCl)CC1`, the IC50 in assay [1] is 8 µM; in assay [2], 4.1 µM; in assay [3] it was 32 µM; in assay [4] it was 23 µM; in assay [5], 15 µM; in assay [6] it was over 100 µM. The IC50 in assay [7] was 18 µM; in assay [8], over 100 µM.

As for `c1ccc(/N=c2\ssnc2N2CCN(CCNc3ccccc3)CC2)cc1`, the concentration for half-maximal inhibition (IC50) in assay [1] is 18 µM; in assay [2], 10 µM; in assay [3], 25 µM; in assay [4], 21 µM; in assay [5], 55 µM; in assay [6], 55 µM. The results for the IC50 in assay [7] and in assay [8] were 67 µM and 87 µM, respectively.

Regarding `Clc1nss/c1=N\c1ccc(OCc2ccccc2)cc1`, the IC50 in assay [1] was 13 µM; in assay [2], 50 µM; in assay [3], 44 µM; in assay [4], over 100 µM; in assay [5], 45 µM; in assay [6], over 100 µM. The IC50 in assay [7] and in assay [8] was over 100 µM in each case.

On to `CSc1ccc(/N=c2\ssnc2Cl)cc1`, for which the IC50 in assay [1] was found to be 34 µM; in assay [2], 36 µM; in assay [3] it was 38 µM; in assay [4] it was 37 µM; in assay [5] it was 14 µM; in assay [6], 66 µM. Also, the values for the IC50 in assay [7] and in assay [8] were 86 µM and 51 µM, respectively.

For the compound `O=S(=O)(Nc1ncccn1)c1ccc(/N=c2\ssnc2Cl)cc1`, the half-maximal inhibitory concentration (IC50) in assay [1] was 39 µM; in assay [2] it was 3 µM; in assay [3], 34 µM; in assay [4], 19 µM; in assay [5] it was 29 µM; in assay [6] it was over 100 µM. The IC50 in assay [7] was 37 µM; in assay [8] it was over 100 µM.
